# Measured values published in ChEMBL document CHEMBL3616436, “Synthesis, cytotoxicity and antimicrobial activity of thiourea derivatives incorporating 3-(trifluoromethyl)phenyl moiety” (Eur J Med Chem, 2015).
# Active and inactive are the calls of the source. The rule behind the calls is not given here.
# What was measured:
# Escherichia coli [1] = assay: Antimicrobial activity against Escherichia coli NCTC 8196 after 18 hrs by twofold serial microdilution method; assay type: functional, organism-based
# [2] = Cytotoxicity against BHK cells assessed as cell viability after 48 to 96 hrs by MTT assay; assay type: cell-based, Mesocricetus auratus; conditions: hamster
# Candida albicans [3] = assay: Antimicrobial activity against Candida albicans ATCC 90028 after 24 hrs by twofold serial microdilution method; assay type: functional, organism-based
# Coxsackievirus B5 = assay: Antiviral activity against Human coxsackievirus B5 ATCC VR-29 infected in African green monkey Vero 76 cells assessed as reduction of virus-plaque formation after 3 days by crystal violet staining; assay type: functional, organism-based; conditions: Enterovirus B, ATCC VR-29, Vero, 72 h
# Outline: (§1)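 Plaque reduction: Vero-76 at 2x10^5 cells/well grown to confluent monolayers, infected 2 h at 50–100 PFU/well; after removing unadsorbed virus, overlay of D-MEM, 1% inactivated FBS, 0.75% methylcellulose with or without serial compound dilutions; 3 days at 37°C, fixed and stained with crystal violet in 50% ethanol, plaques counted; EC50 by linear regression.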
# [4] = Cytotoxicity against African green monkey Vero 76 cells assessed as cell viability after 48 to 96 hrs by crystal violet staining; assay type: cell-based; conditions: chlorocebus sabaeus
# [5] = Cytotoxicity against bovine MDBK cells assessed as cell viability after 48 to 96 hrs by MTT assay; assay type: cell-based, Bos taurus; conditions: cattle
# Human alphaherpesvirus 1 = assay: Antiviral activity against Human herpesvirus 1 KOS ATCC VR-1493 infected in African green monkey Vero 76 cells assessed as reduction of virus-plaque formation after 3 days by crystal violet staining; assay type: functional, organism-based; conditions: Human alphaherpesvirus 1, KOS ATCC VR1493, Vero, 72 h; outline: as §1
# Vaccinia virus = assay: Antiviral activity against Human Vaccinia virus ATCC VR-1549 infected in African green monkey Vero 76 cells assessed as reduction of virus-plaque formation after 3 days by crystal violet staining; assay type: functional, organism-based; conditions: Orthopoxvirus vaccinia, ATCC VR-1549, Vero, 72 h
# Pseudomonas aeruginosa [6] = assay: Antimicrobial activity against Pseudomonas aeruginosa ATCC 27863 after 18 hrs by twofold serial microdilution method; assay type: functional, organism-based
# [7] = test system: Human immunodeficiency virus 1; assay: Antiviral activity against HIV1 3B infected in human MT4 cells assessed as protection against virus-induced cytopathogenicity by MTT assay; assay type: functional, organism-based; conditions: Human immunodeficiency virus 1, 3B
# [8] = Antiviral activity against Bovine viral diarrhea virus 1-NADL ATCC VR-534 infected in MDBK cells assessed as protection against virus-induced cytopathogenicity after 3 to 4 days by MTT assay; assay type: functional, cell-based; conditions: Bovine viral diarrhea virus isolates and strains, ATCC VR-534, MDBK
# Outline: (§2)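 Cells seeded in 96-well plates (BHK 5x10^4, MDBK 3x10^4 cells/well), grown overnight to confluence, infected at m.o.i. 0.01 (BHK for Reo-1, MDBK for BVDV); serial compound dilutions in maintenance medium with 0.5% inactivated FBS added after 1 h; viability by MTT after 3–4 days at 37°C; EC50 for 50% protection by linear regression.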
# [9] = test system: Bordetella bronchiseptica; assay: Antimicrobial activity against Bordetella bronchiseptica ATCC 4617 after 18 hrs by twofold serial microdilution method; assay type: functional, organism-based
# Poliovirus 1 = assay: Antiviral activity against Poliovirus type 1 ATCC VR-1562 infected in African green monkey Vero 76 cells assessed as reduction of virus-plaque formation after 2 days by crystal violet staining; assay type: functional, organism-based; conditions: Enterovirus C, ATCC VR-1562, Vero, 48 h
# Candida albicans [10] = assay: Antimicrobial activity against Candida albicans ATCC 10231 after 24 hrs by twofold serial microdilution method; assay type: functional, organism-based
# Pseudomonas aeruginosa [11] = assay: Antimicrobial activity against Pseudomonas aeruginosa ATCC 15442 after 18 hrs by twofold serial microdilution method; assay type: functional, organism-based
# Yellow fever virus = assay: Antiviral activity against Yellow fever virus 17D infected in BHK cells assessed as protection against virus-induced cytopathogenicity after 3 to 4 days by MTT assay; assay type: functional, cell-based
# Pseudomonas aeruginosa [12] = assay: Antimicrobial activity against Pseudomonas aeruginosa NCTC 6749 after 18 hrs by twofold serial microdilution method; assay type: functional, organism-based
# WIL2-NS = assay: Cytotoxicity against human WIL2-NS cells after 96 hrs by MTT assay; assay type: functional
# Outline: (§3)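 Leukaemia/lymphoma lines seeded at 1×10^5 cells/ml in RPMI-1640 with 10% FCS and penicillin/streptomycin; incubated with serial dilutions at 37°C, 5% CO2; viability by MTT after 96 h; value is concentration reducing proliferation by 50%, with untreated controls undergoing at least three rounds of multiplication.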
# Candida parapsilosis = assay: Antimicrobial activity against Candida parapsilosis ATCC 22019 after 24 hrs by twofold serial microdilution method; assay type: functional, organism-based
# CCRF-CEM = assay: Cytotoxicity against human CCRF-CEM cells after 96 hrs by MTT assay; assay type: functional; outline: as §3
# [13] = Cytotoxicity against human MT4 cells; assay type: cell-based
# [14] = test system: Mammalian orthoreovirus 1; assay: Antiviral activity against Reovirus type-1 ATCC VR-214 infected in BHK cells assessed as protection against virus-induced cytopathogenicity after 3 to 4 days by MTT assay; assay type: functional, cell-based; conditions: Mammalian orthoreovirus 1, ATCC VR-214, BHK; outline: as §2
# CCRF-SB = assay: Cytotoxicity against human CCRF-SB cells after 96 hrs by MTT assay; assay type: functional; outline: as §3
# [15] = test system: Vesicular stomatitis virus; assay: Antiviral activity against Vesicular stomatitis virus ATCC VR 1540 infected in African green monkey Vero 76 cells assessed as reduction of virus-plaque formation after 2 days by crystal violet staining; assay type: functional, organism-based; conditions: ATCC VR 1540, Vero, 48 h
# Escherichia coli [16] = assay: Antimicrobial activity against Escherichia coli ATCC 25922 after 18 hrs by twofold serial microdilution method; assay type: functional, organism-based
# Escherichia coli [17] = assay: Antimicrobial activity against Escherichia coli ATCC 10538 after 18 hrs by twofold serial microdilution method; assay type: functional, organism-based
# [18] = test system: Mycobacterium tuberculosis; assay: Antimycobacterial activity against Mycobacterium tuberculosis H37Rv ATCC 25618; assay type: functional
# Outline: (§4)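 Classical test-tube successive-dilution method in Youmans' modification of Proskauer and Beck liquid medium with 10% bovine serum. Inoculum came from 14-day cultures. DMSO stock was 10 mg/mL, diluted geometrically in medium. Tubes were incubated at 37 °C. Concentrations tested were 3.1, 6.2, 12.5, 25, 50 and 100 µg/ml. MIC is the minimum concentration inhibiting growth relative to compound-free tubes.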
# [19] = test system: Staphylococcus epidermidis; assay: Antimicrobial activity against Staphylococcus epidermidis ATCC 35984 after 18 hrs by twofold serial microdilution method; assay type: functional; conditions: ATCC 35984, 18 h
# Staphylococcus aureus [20] = assay: Antimicrobial activity against Staphylococcus aureus ATCC 29213 at 400 ug after 18 hrs by disc-diffusion method; assay type: functional; conditions: ATCC 29213, 18 h, read-out: IZ
# Outline: (§5)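 Disc diffusion on Mueller-Hinton II agar per CLSI; 9 mm paper discs loaded with 400 µg compound from DMSO solution, dried, placed on agar; growth inhibition zone diameter read after 18 h at 35°C.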
# Bacillus subtilis = assay: Antimicrobial activity against Bacillus subtilis ATCC 6633 at 400 ug after 18 hrs by disc-diffusion method; assay type: functional; conditions: ATCC 6633, 18 h, read-out: IZ; outline: as §5
# Enterococcus faecalis = assay: Antimicrobial activity against Enterococcus faecalis ATCC 29212 at 400 ug after 18 hrs by disc-diffusion method; assay type: functional; conditions: ATCC 29212, 18 h, read-out: IZ; outline: as §5
# Staphylococcus aureus [21] = assay: Antimicrobial activity against Staphylococcus aureus ATCC 6538 after 18 hrs by twofold serial microdilution method; assay type: functional; conditions: ATCC 6538, 18 h
# Enterococcus hirae = assay: Antimicrobial activity against Enterococcus hirae ATCC 10541 at 400 ug after 18 hrs by disc-diffusion method; assay type: functional; outline: as §5
# Staphylococcus aureus [22] = assay: Antimicrobial activity against Staphylococcus aureus ATCC 25923 after 18 hrs by twofold serial microdilution method; assay type: functional; conditions: ATCC 25923, 18 h
# Staphylococcus aureus [23] = assay: Antimicrobial activity against Staphylococcus aureus ATCC 6538 at 400 ug after 18 hrs by disc-diffusion method; assay type: functional; conditions: ATCC 6538, 18 h, read-out: IZ; outline: as §5
# Bacillus cereus = assay: Antimicrobial activity against Bacillus cereus ATCC 11778 at 400 ug after 18 hrs by disc-diffusion method; assay type: functional; conditions: ATCC 11778, 18 h, read-out: IZ; outline: as §5
# Micrococcus luteus [24] = assay: Antimicrobial activity against Micrococcus luteus ATCC 9341 at 400 ug after 18 hrs by disc-diffusion method; assay type: functional; conditions: ATCC 9341, 18 h, read-out: IZ; outline: as §5
# Micrococcus luteus [25] = assay: Antimicrobial activity against Micrococcus luteus ATCC 10240 at 400 ug after 18 hrs by disc-diffusion method; assay type: functional; conditions: ATCC 10240, 18 h, read-out: IZ; outline: as §5
# [26] = test system: Staphylococcus epidermidis; assay: Antimicrobial activity against Staphylococcus epidermidis ATCC 12228 at 400 ug after 18 hrs by disc-diffusion method; assay type: functional; conditions: ATCC 12228, 18 h, read-out: IZ; outline: as §5
# Staphylococcus aureus [27] = assay: Antimicrobial activity against Staphylococcus aureus ATCC 29213 after 18 hrs by twofold serial microdilution method; assay type: functional; conditions: ATCC 29213, 18 h
# [28] = test system: Staphylococcus epidermidis; assay: Antimicrobial activity against Staphylococcus epidermidis ATCC 35984 at 400 ug after 18 hrs by disc-diffusion method; assay type: functional; conditions: ATCC 35984, 18 h, read-out: IZ; outline: as §5
# [29] = test system: Mycobacterium tuberculosis; assay: Antimycobacterial activity against drug-sensitive Mycobacterium tuberculosis Spec. 192; assay type: functional; outline: as §4
# [30] = test system: Staphylococcus epidermidis; assay: Antimicrobial activity against Staphylococcus epidermidis ATCC 12228 after 18 hrs by twofold serial microdilution method; assay type: functional; conditions: ATCC 12228, 18 h
# Staphylococcus aureus [31] = assay: Antimicrobial activity against Staphylococcus aureus NCTC 4163 at 400 ug after 18 hrs by disc-diffusion method; assay type: functional; conditions: NCTC 4163, 18 h, read-out: IZ; outline: as §5
# Staphylococcus aureus [32] = assay: Antimicrobial activity against Staphylococcus aureus ATCC 25923 at 400 ug after 18 hrs by disc-diffusion method; assay type: functional; conditions: ATCC 25923, 18 h, read-out: IZ; outline: as §5
# Staphylococcus aureus [33] = assay: Antimicrobial activity against Staphylococcus aureus NCTC 4163 after 18 hrs by twofold serial microdilution method; assay type: functional; conditions: NCTC 4163, 18 h
# Proteus vulgaris = assay: Antimicrobial activity against Proteus vulgaris NCTC 4635 at 400 ug after 18 hrs by disc-diffusion method; assay type: functional; outline: as §5
compound,measurement,setting,value
FC(F)(F)c1cccc(NC(=S)Nc2ccc(I)cc2)c1,Activity,Escherichia coli [1],inactive
same,CC50,[2],9.4 µM
same,Activity,Candida albicans [3],inactive
same,EC50,Coxsackievirus B5,> 9.5 µM
same,CC50,[4],9.5 µM
same,CC50,[5],9.5 µM
same,EC50,Human alphaherpesvirus 1,> 9.5 µM
same,EC50,Vaccinia virus,> 9.5 µM
same,Activity,Pseudomonas aeruginosa [6],inactive
same,EC50,[7],> 10.5 µM
same,EC50,[8],> 9.5 µM
same,Activity,[9],inactive
same,EC50,Poliovirus 1,> 9.5 µM
same,Activity,Candida albicans [10],inactive
same,Activity,Pseudomonas aeruginosa [11],inactive
same,EC50,Yellow fever virus,> 9.4 µM
same,Activity,Pseudomonas aeruginosa [12],inactive
same,CC50,WIL2-NS,8 µM
same,Activity,Candida parapsilosis,inactive
same,CC50,CCRF-CEM,8 µM
same,CC50,[13],10 µM
same,EC50,[14],> 9.4 µM
same,CC50,CCRF-SB,9.1 µM
same,EC50,[15],> 9.5 µM
same,Activity,Escherichia coli [16],inactive
same,Activity,Escherichia coli [17],inactive
FC(F)(F)c1cccc(NC(=S)Nc2cccc(Cl)c2)c1,MIC,[18],100 µg/mL
same,CC50,[2],9.5 µM
same,EC50,Coxsackievirus B5,> 20 µM
same,CC50,[4],20 µM
same,CC50,[5],19 µM
same,MIC,[19],64 µg/mL
same,EC50,Human alphaherpesvirus 1,> 20 µM
same,EC50,Vaccinia virus,> 20 µM
same,EC50,[7],> 10 µM
same,EC50,[8],> 19 µM
same,EC50,Poliovirus 1,> 20 µM
same,zone of inhibition at 400 µg/disc,Staphylococcus aureus [20],27 mm
same,zone of inhibition at 400 µg/disc,Bacillus subtilis,26 mm
same,zone of inhibition at 400 µg/disc,Enterococcus faecalis,20 mm
same,MIC,Staphylococcus aureus [21],32 µg/mL
same,inhibition zone (IZ),Enterococcus hirae,inactive
same,MIC,Staphylococcus aureus [22],32 µg/mL
same,zone of inhibition at 400 µg/disc,Staphylococcus aureus [23],29 mm
same,EC50,Yellow fever virus,> 9.5 µM
same,zone of inhibition at 400 µg/disc,Bacillus cereus,23 mm
same,zone of inhibition at 400 µg/disc,Micrococcus luteus [24],30 mm
same,CC50,WIL2-NS,11 µM
same,zone of inhibition at 400 µg/disc,Micrococcus luteus [25],27 mm
same,CC50,CCRF-CEM,9.1 µM
same,zone of inhibition at 400 µg/disc,[26],28 mm
same,CC50,[13],10 µM
same,EC50,[14],> 9.5 µM
same,MIC,Staphylococcus aureus [27],32 µg/mL
same,zone of inhibition at 400 µg/disc,[28],26 mm
same,MIC,[29],100 µg/mL
same,MIC,[30],32 µg/mL
same,CC50,CCRF-SB,9.6 µM
same,zone of inhibition at 400 µg/disc,Staphylococcus aureus [31],29 mm
same,zone of inhibition at 400 µg/disc,Staphylococcus aureus [32],27 mm
same,EC50,[15],> 20 µM
same,MIC,Staphylococcus aureus [33],32 µg/mL
same,inhibition zone (IZ),Proteus vulgaris,inactive
